Here are results for two molecules from ChEMBL document CHEMBL4043182, “On the synthesis of quinone-based BODIPY hybrids: New insights on antitumor activity and mechanism of action in cancer cells” (Bioorg Med Chem Lett, 2017).

Experiment [1] deals with SF-295. The experiment in a line: Cytotoxicity against human SF295 cells after 24 hrs in absence of GSH-OEt by MTT assay. It is filed as functional, cell-based. Particulars: SF-295, 24 h. The method in brief: (§1)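 24 h MTT exposure (0.04–40.92 µM in 0.1% DMSO), with or without co-treatment with GSH ethyl ester (15 mM) to gauge the ROS contribution. MTT was 0.5 mg/mL for 3 h, with formazan dissolved in DMSO and absorbance at 595 nm expressed as % of control. Triplicate, repeated at least three times.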
(In general: Tetrazolium dyes change colour on reduction, which living cells bring about.)

Experiment [2] concerns PC-3. Nature of the experiment: Antiproliferative activity against human PC3 cells after 72 hrs by MTT assay. The format is functional, cell-based. As to conditions: PC-3, 72 h. The method in brief:
(§2)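 MTT reduction: cancer lines plated at 0.7×10^5 to 0.3×10^6 cells/well, V79 and L929 fibroblasts at 0.5×10^5 cells/well. Compounds in DMSO (0.1%) were given for 24 h at 0.04–40.92 µM or 72 h at 0.04–8.19 µM. Fresh medium with 0.5 mg/mL MTT was added for 3 h, then formazan was dissolved in DMSO and read at 595 nm as % of control. IC50 came from nonlinear regression with 95% CI. Doxorubicin (0.001–1.06 µM) was the positive control. Triplicate, ≥3 repeats.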

The subject of experiment [3] is L929. Nature of the experiment: Antiproliferative activity against mouse L929 cells after 72 hrs by MTT assay. Particulars: L929, 72 h. It is filed as cell-based. In short, it runs like this:
as §2

Experiment [4] relates to HCT-116. Nature of the experiment: Antiproliferative activity against human HCT116 cells after 72 hrs by MTT assay. It is filed as functional, cell-based. Particulars: HCT-116, 72 h. The method in brief:
as §2

Experiment [5] has as its system HCT-116. The experiment in a line: Cytotoxicity against human HCT116 cells after 24 hrs in presence of GSH-OEt by MTT assay. The format is functional, cell-based. As to conditions: HCT-116, 24 h. The method in brief:
as §1

Experiment [6] concerns SF-295. The experiment in a line: Antiproliferative activity against human SF295 cells after 72 hrs by MTT assay. As to conditions: SF-295, 72 h. It is filed as functional, cell-based. The method in brief:
as §2

In experiment [7] the test system is L929. Nature of the experiment: Cytotoxicity against mouse L929 cells after 24 hrs in presence of GSH-OEt by MTT assay. It is filed as cell-based. As to conditions: L929, 24 h. The method in brief:
as §1

In experiment [8] the test system is SF-295. Nature of the experiment: Cytotoxicity against human SF295 cells after 24 hrs in presence of GSH-OEt by MTT assay. The format is functional, cell-based. Particulars: SF-295, 24 h. The method in brief: as §1
A further experiment deals with V79. The experiment in a line: Antiproliferative activity against chinese hamster V79 cells after 72 hrs by MTT assay. It is filed as cell-based. As to conditions: Cricetulus griseus, V79, 72 h. The method in brief:
as §2

Experiment [9] has as its system PC-3. The experiment in a line: Cytotoxicity against human PC3 cells after 24 hrs in presence of GSH-OEt by MTT assay. It is filed as functional, cell-based. Particulars: PC-3, 24 h. In short, it runs like this: as §1
The subject of experiment [10] is HCT-116. The experiment in a line: Cytotoxicity against human HCT116 cells after 24 hrs in absence of GSH-OEt by MTT assay. It is filed as functional, cell-based. As to conditions: HCT-116, 24 h. The method in brief:
as §1

In experiment [11] the test system is L929. Nature of the experiment: Cytotoxicity against mouse L929 cells after 24 hrs in absence of GSH-OEt by MTT assay. It is filed as cell-based. Particulars: L929, 24 h. The method in brief:
as §1

The test system of another experiment is SW-620. Nature of the experiment: Antiproliferative activity against human SW620 cells after 72 hrs by MTT assay. It is filed as functional, cell-based. As to conditions: SW-620, 72 h. In short, it runs like this: as §2
The test system of another experiment is MDA-MB-435. The experiment in a line: Antiproliferative activity against human MDA-MB-435 cells after 72 hrs by MTT assay. The format is functional, cell-based. Particulars: MDA-MB-435, 72 h. In short, it runs like this:
as §2

The test system of experiment [12] is PC-3. Nature of the experiment: Cytotoxicity against human PC3 cells after 24 hrs in absence of GSH-OEt by MTT assay. It is filed as functional, cell-based. Particulars: PC-3, 24 h. In short, it runs like this: as §1

As usually defined, the IC50 is the concentration that inhibits the measured activity by half. As for `CC1(C)CC(n2cc(CNc3ccc4n3[B-](F)(F)[N+]3=C(Cl)C=CC3=C4c3ccccc3)nn2)C2=C(O1)C(=O)c1ccccc1C2=O` (stereo not given), the IC50 in the experiment with SF-295 [1] was over 40 µM; in the experiment with PC-3 [2], over 7.83 µM; in the experiment with L929 [3], over 7.83 µM; in the experiment on HCT-116 [4], over 7.83 µM; in the experiment with HCT-116 [5] it was over 40 µM; in the experiment on SF-295 [6], over 7.83 µM. Besides, the IC50 was over 40 µM with L929 [7]; over 40 µM in the experiment with SF-295 [8]; over 7.83 µM in the experiment with V79; over 40 µM in the experiment on PC-3 [9]; over 40 µM in the experiment with HCT-116 [10]; over 40 µM in the experiment with L929 [11]. Also, the values for the IC50 in the experiment with SW-620, in the experiment with MDA-MB-435 and in the experiment with PC-3 [12] were over 7.83 µM, over 7.83 µM and over 40 µM, respectively.

For the molecule `O=C1C2=C(OC(Cn3cc(CNc4ccc5n4[B-](F)(F)[N+]4=C(Cl)C=CC4=C5c4ccccc4)nn3)C2)C(=O)c2ccccc21` (stereo not given), the IC50 in the experiment on SF-295 [1] is over 40 µM; in the experiment on PC-3 [2], over 8.19 µM; with L929 [3], over 8.19 µM; in the experiment on HCT-116 [4], over 8.19 µM; with HCT-116 [5], over 40 µM; in the experiment on SF-295 [6], over 8.19 µM. Also, the IC50 in the experiment on L929 [7] was over 40 µM; in the experiment on SF-295 [8], over 40 µM; with V79, over 8.19 µM; in the experiment with PC-3 [9], over 40 µM; in the experiment with HCT-116 [10], over 40 µM; in the experiment with L929 [11] it was over 40 µM. Besides, the IC50 is over 8.19 µM in the experiment on SW-620, over 8.19 µM in the experiment on MDA-MB-435 and over 40 µM with PC-3 [12].
